From PubChem
HSF1 inhib: HSF1 inhibition | NIH3T3-HGL HSE-luciferase, MG132-induced, luminescence 8 h; active compounds read low | activity change, negative = inhibition, % at 7.5 µM (by protocol) | hit rate 0.77% among 300,000;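 active = more than half of replicate wells show activity change below -50%, luminescence cut by over half; inconclusive = some wells, but at most half, below -50%; inactive = no replicate well below -50%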;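 also: luciferase reports HSF-1 transcriptional activity via heat shock element; 0% = median of DMSO wells and -100% = zero luminescence signal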
HSP90 inh: blocks HSP90-mediated luciferase refolding in reticulocyte lysate; Rabbit reticulocyte lysate, luciferase refolding luminescence, 3 h; inhibition, % at 5.6 µM; hit rate 0.91% among 290,000; AID 1789;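 active = inhibition above the screen-wide mean plus 3 SD, computed separately per campaign, cut at about 16% in these data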;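 also: 0% = DMSO wells and 100% = 60 µM geldanamycin wells; inhibitors lower the luminescence because luciferase stays unfolded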
DNA FID counter: displaces DNA intercalator in HCV helicase counter-screen | DNA fluorescent intercalator displacement, fluorescence | inhibition, % at 7.9 µM | hit rate 0.17% among 290,000; in the data active = inhibition above about 37%;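 also: 0% = vehicle and 100% = reference compound; higher means more ethidium bromide displaced from hairpin DNA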
HSF-1 act: increases HSF-1 driven luciferase reporter signal; activation, % at 9 µM; NIH3T3-HGL HSF-1 luciferase reporter, MG132, 8 h; 100% = twice DMSO control signal; AID 504408; hit rate 1.7% among 300,000;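 active = mean replicate activation of at least 50% with a set share of replicates each reaching 50%; inconclusive = only one of those two conditions met; inactive = mean below 50% and too few replicates reaching it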;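 also: 0% = median of the neutral control wells and 100% = twice that signal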
HCV core dimer: HCV core protein dimerization inhibition. inhibition, % at 5 µM. TR-FRET GST/Flag-core106 dimerization, 1536-well. AID 1899. hit rate 0.33% among 300,000;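 active = inhibition above the mean of all tested compounds plus 3 SD, set per screening campaign, cut at about 45% in these data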
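System: GST-tagged and Flag-tagged HCV core protein residues 1-106 / Input: core106 proteins, GST 13.5 nM and Flag 17 nM / Buffer or medium: KF-containing HEPES buffer, pH 7.45, DTT, CHAPS, BSA / Probe or stimulus: Eu-anti-GST and XL665-anti-Flag labelled anti-tag antibodies / Schedule: 4 h, 22.5 °C incubation / Technique: TR-FRET 671 and 617 nm emission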
HCV NS3 hel inh: blocks Hepatitis C virus NS3 helicase unwinding | hit rate 0.56% among 290,000 | NS3 helicase DNA unwinding, Cy5 molecular beacon fluorescence | inhibition, % at 10.9 µM;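 active = inhibition above the mean of all tested compounds plus 3 SD, set per campaign, cut at about 35% in these data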;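 also: 0% = DMSO wells and 100% = thioflavine S control wells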
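System: NS3 helicase fragment of HCV / Schedule: 1 h at 25 °C / Control set: DMSO alone as 0% and 110 µM thioflavine S as 100% / Reagent: Cy5/quencher beacon DNA duplex and ATP to start / Technique: Cy5 fluorescence / Replication: singlicate / Evaluation: % inhibition of end-to-start signal ratio versus controls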
HSP90 confirm: HSP90 inhibition, confirmation assay. shares compounds with HSP90 inh. rabbit reticulocyte lysate, luciferase refolding luminescence, 3 h. inhibition, % at 5.9 µM. hit rate 64% among 2,300. AID 1846; in the data active = inhibition above about 18%;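 also: 0% = vehicle wells and 100% = reference inhibitor wells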
luciferase ctr: counter-screen for HSP90 inhibitors: inhibitors of firefly luciferase; shares compounds with HSP90 inh; purified native firefly luciferase, luminescence; inhibition, % at 5.9 µM; hit rate 48% among 2,300;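 active = inhibition above the mean inhibition of all tested sample wells plus 3 SD, cut at about 10% in these data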;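 also: 0% = DMSO with luciferase and 100% = wells lacking luciferase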
Target sequence (P08659 whole entry, looked up): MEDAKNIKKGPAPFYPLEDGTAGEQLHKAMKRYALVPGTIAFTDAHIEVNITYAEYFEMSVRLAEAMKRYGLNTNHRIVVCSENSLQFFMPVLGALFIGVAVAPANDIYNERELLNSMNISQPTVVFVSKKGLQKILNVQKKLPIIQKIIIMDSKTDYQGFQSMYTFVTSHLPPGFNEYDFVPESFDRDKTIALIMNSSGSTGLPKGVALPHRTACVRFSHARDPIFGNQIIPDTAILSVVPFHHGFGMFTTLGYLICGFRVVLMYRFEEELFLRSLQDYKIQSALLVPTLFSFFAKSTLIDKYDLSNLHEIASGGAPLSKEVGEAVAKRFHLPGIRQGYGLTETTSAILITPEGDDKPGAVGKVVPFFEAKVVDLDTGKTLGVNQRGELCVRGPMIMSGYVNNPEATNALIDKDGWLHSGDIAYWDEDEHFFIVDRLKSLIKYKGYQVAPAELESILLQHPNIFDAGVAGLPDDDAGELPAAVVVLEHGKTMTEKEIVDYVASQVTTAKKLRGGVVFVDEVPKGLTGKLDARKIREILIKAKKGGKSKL
* = called active by the depositor. An excerpt weighted towards active compounds, which were near 3.9% of everything screened.

For O=Cc1ccc(OCc2ccc3c(c2)OCO3)cc1 the results were HSF1 inhib 30, HSP90 inh 6, DNA FID counter -1, HSF-1 act 47, HCV core dimer -2 and HCV NS3 hel inh 5.
For Cc1nnc2ccc(-c3ccc(NS(C)(=O)=O)cc3)nn12 the results were HSF1 inhib 1, HSP90 inh 2, DNA FID counter 1, HSF-1 act -4, HCV core dimer -5 and HCV NS3 hel inh -6.
Screening COC(=O)c1cc(C(=O)NCCN2C(=O)S/C(=C\c3cccs3)C2=O)cc([N+](=O)[O-])c1 returned HSF1 inhib 11, HSP90 inh -1, DNA FID counter 1, HSF-1 act 16, HCV core dimer 6 and HCV NS3 hel inh -1.
Screening CN(Cc1c(C(=O)N/N=C/c2ccc(O)cc2)nnn1-c1nonc1N)C1CCCCC1 returned HSF1 inhib 0, HSP90 inh -1, DNA FID counter -20, HSF-1 act -6, HCV core dimer 4 and HCV NS3 hel inh -16.
c1ccc(-n2cnc3cc(NCc4ccccn4)ccc32)cc1 was read as HSF1 inhib -36, HSP90 inh 18*, DNA FID counter -3, HSF-1 act -46, HCV core dimer -3, HCV NS3 hel inh -20, HSP90 confirm 18* and luciferase ctr 3.
CCOC(=O)CON1C(=O)c2ccccc2C1=O was read as HSF1 inhib -13, HSP90 inh 26*, DNA FID counter 1, HSF-1 act -3, HCV core dimer -4, HCV NS3 hel inh 5, HSP90 confirm -4 and luciferase ctr -6.
Screening COc1ccc(-c2nc3c(n2O)CCc2c-3no[n+]2[O-])cc1 returned HSF1 inhib -25, HSP90 inh 37*, DNA FID counter 1, HSF-1 act -17, HCV core dimer -1, HCV NS3 hel inh 1, HSP90 confirm 2 and luciferase ctr -8.
Screening CCN(CC)S(=O)(=O)c1ccc(N2CCOCC2)c(NC(=O)COc2ccc(C#N)cc2)c1 returned HSF1 inhib -5, HSP90 inh 3, DNA FID counter -33, HSF-1 act -1, HCV core dimer 9 and HCV NS3 hel inh 19.
`O=C(O)c1ccccc1OC(=O)C12CC3CC(CC(C3)C1)C2` gave HSF1 inhib 0, HSP90 inh -5, DNA FID counter 7, HSF-1 act 3, HCV core dimer -3 and HCV NS3 hel inh 0.
O=C(Nc1ccc(SC(F)F)cc1)c1ccc2nccnc2c1 was read as HSF1 inhib -3, HSP90 inh 2, DNA FID counter 8, HSF-1 act 22, HCV core dimer 12 and HCV NS3 hel inh 9.
`Cn1c(=O)[nH]c(=O)c2c1nc(N1CCCCC1)n2C/C=N/Nc1ccc(C(=O)O)cc1` gave HSF1 inhib 2, HSP90 inh 41*, DNA FID counter -5, HSF-1 act 25, HCV core dimer -5, HCV NS3 hel inh 5, HSP90 confirm 29* and luciferase ctr 36*.
CNC(=S)N/N=C/c1ccccc1Cl was read as HSF1 inhib -3, HSP90 inh -2, DNA FID counter 1, HSF-1 act -8, HCV core dimer -16 and HCV NS3 hel inh 4.
For Cc1ccc(C(=O)Nc2cccc(C(=O)O)c2)cc1 the results were HSF1 inhib -72*, HSP90 inh 82*, DNA FID counter -5, HSF-1 act -72, HCV core dimer 1, HCV NS3 hel inh 1, HSP90 confirm 88* and luciferase ctr 83*.
`CCOC(=O)n1c(=O)oc2cc(S(=O)(=O)N3CCOCC3)ccc21` gave HSF1 inhib -6, HSP90 inh 3, DNA FID counter -1, HSF-1 act -2, HCV core dimer 0 and HCV NS3 hel inh 1.
For O=C1NC(c2ccc(Cl)cc2)Oc2ccccc21 (stereo unspecified) the results were HSF1 inhib 16, HSP90 inh -4, DNA FID counter -5, HSF-1 act 28, HCV core dimer 4 and HCV NS3 hel inh 9.
For COc1cccc(C2=NN(C(=O)CCCC(=O)O)C(c3cccs3)C2)c1 (stereo unspecified) the results were HSF1 inhib 10, HSP90 inh 14, DNA FID counter -38, HSF-1 act -2, HCV core dimer 7 and HCV NS3 hel inh 6.
`COc1ccc(/C=C\c2nc(=O)c3ccccc3o2)cc1` gave HSF1 inhib 24, HSP90 inh 21*, DNA FID counter -6, HSF-1 act 76*, HCV NS3 hel inh 0, HSP90 confirm 31* and luciferase ctr 14*.
Screening O=C(O)CCCNc1cc(N2CCC3(CC2)OCCO3)c2noc3c2c1C(=O)c1ccccc1-3 returned HSP90 inh 31*, DNA FID counter -27, HCV core dimer -32, HCV NS3 hel inh 37*, HSP90 confirm 30* and luciferase ctr 29*.
For Cc1ccc(C(=O)Nc2ccc3nccnc3c2)cc1 the results were HSF1 inhib -7, HSP90 inh 26*, DNA FID counter -5, HSF-1 act 9, HCV core dimer -1, HCV NS3 hel inh 9, HSP90 confirm 33* and luciferase ctr 7.
`CCN(CC)c1ccc(/C=N/N(c2ccccc2)c2ccccc2)c(O)c1` gave HSF1 inhib -17, HSP90 inh 4, DNA FID counter 7, HSF-1 act -34, HCV core dimer -6 and HCV NS3 hel inh 8.
Screening CCc1ccn2cc(-c3ccc4c(c3)OCO4)nc2c1 returned HSF1 inhib -31, HSP90 inh 73*, DNA FID counter -4, HSF-1 act -32, HCV core dimer 0, HCV NS3 hel inh 5, HSP90 confirm 86* and luciferase ctr 85*.
`COc1cc(/C(C)=N/Nc2ccc(C(=O)O)cc2)cc(OC)c1OC` gave HSF1 inhib -10, HSP90 inh 25*, DNA FID counter -6, HSF-1 act -8, HCV core dimer -20, HCV NS3 hel inh 4, HSP90 confirm 43* and luciferase ctr 34*.
Screening C=CCn1c(NC(=O)c2ccccc2Cl)c(C#N)c2nc3ccccc3nc21 returned HSF1 inhib 11, HSP90 inh 49*, DNA FID counter -25, HSF-1 act 7, HCV core dimer 0, HCV NS3 hel inh 10, HSP90 confirm 12 and luciferase ctr 0.
`CCOCCc1nnc(NC(=O)CS(=O)(=O)Cc2ccccc2)s1` gave HSF1 inhib -10, HSP90 inh -6, DNA FID counter -10, HSF-1 act -11, HCV core dimer -5 and HCV NS3 hel inh 5.
`N#CCCSc1ncnc2c1oc1ccccc12` gave HSF1 inhib -11, HSP90 inh 26*, DNA FID counter -4, HSF-1 act -2, HCV core dimer -2, HCV NS3 hel inh 1, HSP90 confirm -11 and luciferase ctr -20.
